TbMetRS inhib: Trypanosoma brucei MetRS inhibition | purified T. brucei MetRS, ATP depletion, Kinase-Glo luminescence | inhibition, % at 11.9 µM | hit rate 0.4% among 360,000;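 active = inhibition above a per-plate cutoff of the control wells' mean inhibition plus 3 SD, cut at about 5.5% in these data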;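 also: 0% = DMSO wells median and 100% = median of wells with control inhibitor compound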
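Material – parasite MetRS enzyme · Medium – HEPES-MgCl2-KCl buffer plus DTT, spermine, BSA, pyrophosphatase · Reagent – ATP, methionine and E. coli bulk tRNA substrates · Times – 15 min enzyme-compound preincubation, 2 h reaction, 10 min detection, 25 °C · Measured by – luminescence of leftover ATP · Evaluation – percent inhibition relative to median high and low control wells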
Efflux pump inh: antifungal efflux pump inhibition, Nile Red retention | S. cerevisiae Candida pump triplex | inhibition, % at 10 µM | hit rate 0.44% among 330,000 | AID 485275;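 active = plate passing quality check with inhibition over a set limit, or well fluorescence over plate mean plus 4 SD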;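 also: Nile Red retained in pooled yeast measured as flow cytometry median fluorescence; 0% = buffer negative control and 100% = Enniatin B positive control; higher means more Nile Red kept so more efflux inhibition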
TAG inh: inhibitors of triacylglycerol accumulation. inhibition, % at 12.5 µM. hit rate 0.66% among 230,000. H9c2 cells, Nile Red lipid (TAG) fluorescence; cells loaded with 200 µM oleic acid;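 active = pattern-corrected inhibition of lipid staining of at least 50% with the nuclear-stain viability signal not falling by more than 50%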;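 also: 0% = DMSO wells and 100% = triacsin C control wells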
SMARCA2 activ: activators of SMARCA2 function; MG213 cells, MMTV-luciferase reporter, dexamethasone, overnight; activation, % at 9.1 µM; hit rate 1% among 370,000; in the data active = activation above about 7.8%;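 also: 0% = vehicle wells and 100% = reference activator wells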
AHR activator: human AHR activation. P35869. AHR-responsive luciferase reporter cells, luminescence. activation, % at 5 µM. hit rate 2.5% among 320,000; in the data active = activation above about 47%;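 also: 0% = vehicle wells and 100% = reference agonist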
Target sequence (P35869 whole entry, looked up): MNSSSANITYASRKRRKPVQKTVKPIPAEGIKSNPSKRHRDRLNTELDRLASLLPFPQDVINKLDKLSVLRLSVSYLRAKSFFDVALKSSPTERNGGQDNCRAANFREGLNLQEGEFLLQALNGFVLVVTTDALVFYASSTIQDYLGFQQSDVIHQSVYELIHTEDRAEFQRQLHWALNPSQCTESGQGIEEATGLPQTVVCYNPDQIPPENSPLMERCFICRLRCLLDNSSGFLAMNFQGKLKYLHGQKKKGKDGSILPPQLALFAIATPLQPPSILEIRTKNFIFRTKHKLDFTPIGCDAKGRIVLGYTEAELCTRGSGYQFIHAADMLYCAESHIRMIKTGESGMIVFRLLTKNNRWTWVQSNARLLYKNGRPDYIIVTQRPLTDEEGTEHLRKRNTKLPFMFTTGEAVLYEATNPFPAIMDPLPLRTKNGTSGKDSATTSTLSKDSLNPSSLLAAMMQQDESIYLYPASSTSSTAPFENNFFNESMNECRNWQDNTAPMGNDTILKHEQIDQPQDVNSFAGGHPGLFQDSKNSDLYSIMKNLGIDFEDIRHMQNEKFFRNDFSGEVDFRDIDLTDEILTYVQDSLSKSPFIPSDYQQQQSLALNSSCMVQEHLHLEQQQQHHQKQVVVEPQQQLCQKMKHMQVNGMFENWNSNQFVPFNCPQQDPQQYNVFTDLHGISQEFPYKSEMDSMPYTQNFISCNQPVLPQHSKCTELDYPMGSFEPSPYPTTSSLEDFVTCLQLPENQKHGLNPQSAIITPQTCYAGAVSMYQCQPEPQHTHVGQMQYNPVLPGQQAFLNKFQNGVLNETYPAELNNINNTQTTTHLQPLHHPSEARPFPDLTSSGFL
Yeast cmpd fluor: compound fluorescence in yeast efflux pump counter-screen; shares compounds with Efflux pump inh; S. cerevisiae AD/pABC3, flow cytometry; fluorescence ratio to DMSO, % at 10 µM; hit rate 4% among 1,700; AID 588517;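 active = fluorescence ratio to DMSO above its plate's cutoff, the plate mean ratio plus 5 SD, cut at about 210% in these data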;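 also: unstained yeast with no Nile Red so the signal is compound autofluorescence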
CaMdr1 efflux inh: inhibitors of Candida albicans Mdr1 efflux pump; shares compounds with Efflux pump inh; S. cerevisiae AD/CaMDR1, Nile Red efflux, flow cytometry; inhibition, % at 10 µM; hit rate 1% among 1,700; AID 588518; in the data active = inhibition above about 26%;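 also: 0% = DMSO vehicle and 100% = reference inhibitor; higher means more Nile Red retained so more efflux inhibition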
Cdr2 pump inh: blocks the Candida albicans Cdr2 efflux pump in yeast. Nile Red retention ratio vs DMSO, % at 10 µM. shares compounds with Efflux pump inh. hit rate 4% among 1,700. S. cerevisiae AD/CaCDR2, Nile Red retention, flow cytometry; in the data active = Nile Red retention ratio vs DMSO above about 190%;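 also: higher ratio means more blocking of Cdr2 efflux of the dye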
Cdr1 pump inh: inhibitors of Candida albicans Cdr1 efflux pump | hit rate 1% among 1,700 | shares compounds with Efflux pump inh | AID 588522 | S. cerevisiae AD/CaCDR1, Nile Red efflux, flow cytometry | inhibition, % at 10 µM;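 active = inhibition above the screen-wide mean plus twice its standard deviation, cut at about 32% in these data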
Numbers without * were called inactive; . = no result shown; + = active, no number. Only some compounds are listed: those with a hit (about 4.1% of all), similar ones and a draw of the others.

SMILES	TbMetRS inhib	Efflux pump inh	TAG inh	SMARCA2 activ	AHR activator	Yeast cmpd fluor	CaMdr1 efflux inh	Cdr2 pump inh	Cdr1 pump inh
CCOc1nc(Nc2ccc(Cl)cc2)nc(OCC)n1	-1	0	.	1	11	.	.	.	.
Cn1c(SCC(=O)N/N=C/c2ccc([N+](=O)[O-])s2)nnc1-c1ccc(Cl)cc1	0	16*	.	-2	19	111	0	127	0
CCn1c(SCC(=O)Nc2ccc(S(=O)(=O)Nc3cc(C)nc(C)n3)cc2)nc2sc(C)c(C)c2c1=O	.	.	.	3	.	.	.	.	.
Cc1ccc2cc(N)ccc2n1	-1	.	-1	1	.	.	.	.	.
COc1cccc([C@@H](NC(=O)C(F)(F)F)[C@@H]2CCCC=C2c2ccccc2)c1	.	.	.	-1	.	.	.	.	.
COC(=O)C1=C(C)N(Cc2ccccc2C(F)(F)F)C(=NCc2cc(OC)c(OC)c(OC)c2)NC1c1cccc(C(F)(F)F)c1 (stereo unspecified)	.	.	.	-4	.	.	.	.	.
COc1cc2cc(CN(Cc3cccs3)C(=S)Nc3cccc(C)c3)c(=O)[nH]c2cc1OC	.	0	.	.	31	.	.	.	.
O=C(COC(=O)c1ccc(Cl)nc1)NC(=O)c1ccccc1	0	0.6*	-2	3	0	110	0	112	0
COc1ccc(C(=O)O/N=C(\N)c2ccccc2)cc1OC	0	0	.	7	14	.	.	.	.
O=C(Nc1ccc(N2CCOCC2)c2nonc12)C1CCCC1	0	0	6	2	3	.	.	.	.
COc1cccc(NC(=O)c2ccc3c(c2)CCCC3)c1	-1	52*	.	3	-4	104	0	100	0
C(=N\Nc1nc2ccccc2[nH]1)/c1ccccn1	-2	.	26	1	.	.	.	.	.
COc1cccc(NC(=O)N2CC[C@@H]3[C@H]2c2cc(-c4cccc(C#N)c4)ccc2N(C)[C@@H]3CO)c1	.	.	.	0	.	.	.	.	.
Cc1ccccc1Nc1nnc(-c2ccc(C(=O)NCCO)cc2)c2ccccc12	-1	1.0*	.	0	2	106	0	96	0
COc1ccc2cc(CN(CC3CCCO3)S(=O)(=O)c3ccc(C(C)=O)cc3)c(=O)[nH]c2c1 (stereo unspecified)	-1	0.3*	.	1	-1	96	0	109	92*
Cc1noc(NS(=O)(=O)c2ccc(N/C=C\C(=O)c3ccccc3)cc2)c1C	-1	0	-13	4	-1	.	.	.	.
CC(C)C(C(=O)O)N1C(=O)/C(=C/C=C/c2ccco2)SC1=S (stereo unspecified)	0	1.2*	1	.	0	135	0	161	0
CNC(=O)COC(=O)c1ccccc1NC(=O)c1ccco1	0	1.2*	2	-2	9	99	0	95	0
Cc1cccc(C)c1NC(=O)Cn1nnc(-c2ccncc2)n1	.	.	.	-2	.	.	.	.	.
CCC1=C(OC(=O)N(CC)CC)N2C(=O)OC(=NCCc3c[nH]c4ccccc34)[C@]2(Cc2ccccc2)[C@H]2C1=CC[C@H]1C(=O)N(CC)C(=O)[C@H]12	0	39*	31	-1	12	106	0	91	0
COc1cc(/C=C(\C#N)C(=O)c2c[nH]c3ccccc23)cc(OC)c1O	4	0.9*	-14	-2	25	126	0	106	0
N#C/C(=C/c1ccc(CNC(=O)C(=O)Nc2cc(Cl)cc(Cl)c2)o1)C(=O)NCc1cccnc1	1	8.2*	.	0	3	105	0	110	0
CCn1c(-c2csc(C(C)C)c2)n[nH]c1=S	0	11*	.	-4	6	100	0	108	0
Cc1cccc(C(=O)NC(=S)Nc2ccc(Cc3ccncc3)cc2)c1	-1	0.7*	16	-5	-1	103	0	121	0
COC(=O)[C@]12C[C@H](CC(=O)N3CCC(c4ccccc4)CC3)C(=O)N(Cc3ccco3)C1=C[C@H](C(C)(C)C)O[C@@H]2C	.	.	.	-2	.	.	.	.	.
SMILES	TbMetRS inhib	Efflux pump inh	TAG inh	SMARCA2 activ	AHR activator	Yeast cmpd fluor	CaMdr1 efflux inh	Cdr2 pump inh	Cdr1 pump inh
O=C(NCc1ccc2c(c1)OCO2)NC12CC3CC(CC(C3)C1)C2	0	0	-23	-2	1	.	.	.	.
Fc1ccc(-c2csc3[n+]2CCS3)cc1	0	3.0*	-5	-7	5	91	0	89	0
COc1ccc(/C=c2\s/c(=C/C(=O)c3ccc(C)cc3)[nH]c2=O)c(OC)c1	-1	19*	.	-4	14	108	0	118	0
Cc1c(NC(=O)Cn2ccc([N+](=O)[O-])n2)c(=O)n(-c2ccccc2)n1C	-1	0.5*	.	2	0	105	0	101	0
COc1ccc(-c2cc(=O)n(-c3ccc([N+](=O)[O-])cc3)[nH]2)cc1	0	14*	.	4	1	87	0	104	0
COc1ccc(Cn2ccc3ccc(-c4ccc5ccn(C(=O)c6ccccc6)c5c4)cc32)cc1	.	.	.	2	.	.	.	.	.
O=C(Nc1cccc(NC(=S)NC(=O)c2cccs2)c1)c1ccccc1	0	8.0*	.	-4	22	91	0	100	0
COC(=O)[C@]12C[C@H](CC(=O)NCC34CC5CC(CC(C5)C3)C4)C(=O)N(Cc3ccccc3)C1=C[C@H](COCc1ccccc1)O[C@@H]2C	.	.	.	3	.	.	.	.	.

Screening results from PubChem BioAssay.
